Measured values as given in PMC4197414 (Scientific Reports, 2014).
Non-standard residues stand in square brackets, D forms with d. Nap = naphthalene (naphthaline) capping group; Lys(Me3) = C[N+](C)(C)CCCC[C@H](N)C(=O)O; Ada = adamantane cap

Experiments:
[1] = tested on: C-LytA (C-terminal moiety of the pneumococcal cell-wall amidase LytA); test: Isothermal titration calorimetry; type: binding, Streptococcus pneumoniae; conditions: ITC; in words, as compared to Fmoc-K' itself
Outline: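 Recombinant C-LytA was expressed in E. coli BL21(DE3), induced with 0.3 mM IPTG at 16°C for 16–18 h, purified on Q Sepharose, eluted with 2% choline, and dialysed into PBS to remove choline. It was a dimer by gel filtration and ultracentrifugation. ITC was run in PBS at 16°C with ligand at pH 7.4, both solutions degassed by centrifugation. Ligand was titrated into the protein cell (0.4 μL, then 19 × 2 μL injections, 120 s apart, stirred at 1000 rpm). Ka came from a one- or two-site binding fit.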

[2] = Transmission electron microscopy; type: physicochemical; conditions: TEM, PBS; for morphology after self-assembly: pH = 7.4, above CMC, samples prepared at 25°C, uranyl acetate stain
Outline: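 Samples were prepared in PBS at 25°C and applied to carbon-coated copper grids. Excess liquid was blotted with filter paper, and samples were negatively stained with uranyl acetate. Grids were dried overnight in a desiccator and imaged at 200 kV.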

[3] = pH = 7.4, 1.25 mmol/L, 1.08 wt% (Figure 2 legend)

With “AdaGFFYKKK'-NH2 (Ada-GFFYKK[Lys(Me3)]-NH2) [Compound 1]” the “association constant (Ka) with C-LytA compared to Fmoc-K'” value [1] was “far higher association constant”, the “average diameter of nanoparticles” value ([2]; pH = 7.4, 1.09 wt%) was “around 153 nm” and the morphology after self-assembly [2] was “nanoparticle morphology”.
With “NapGFFYKKK'-NH2 (Nap-GFFYKK[Lys(Me3)]-NH2) [Compound 2]” the “association constant (Ka) with C-LytA compared to Fmoc-K'” value [1] was “far higher association constant”, the morphology after self-assembly [2] was “uniform nanofibers” and the length of nanofibers [2, 3] was “several microns”. For the same substance, the width of nanofibers [2, 3] was “around 75 nm”.
